Measured values: ChEMBL document CHEMBL1140069, “In vitro antifungal activity of polyfunctionalized 2-(hetero)arylquinolines prepared through imino Diels-Alder reactions” (2008)
Values after ≈ are worked out from the molar mass of the structure shown.

Legend:
Assay type in all cases: functional
[1] = test system: Cryptococcus neoformans; experiment: Antimicrobial activity against Cryptococcus neoformans IM 972724 isolate at 12.5 ug/ml after 48 hrs
In short: (§1)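 Clinical Cryptococcus isolates kept on Sabouraud-dextrose agar slopes; inoculum 1–5 × 10³ CFU/mL. Quinoline DMSO stocks were diluted in RPMI-1640 to final 100–6.25 µg/mL, with DMSO ≤2%. An equal volume of inoculum was added (200 µL per well). Run in triplicate.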

[2] = test system: Cryptococcus neoformans; experiment: Antifungal activity against Cryptococcus neoformans ATCC 32264 after 48 hrs by broth microdilution technique; settings: ATCC 32264, 48 h
In short: (§2)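 CLSI broth microdilution: M-27 A2 for yeasts and M-38 A for filamentous fungi. Medium is RPMI-1640 buffered to pH 7.0 with MOPS. Compound is diluted twofold from 250 to 0.98, final DMSO ≤2%. Inoculum is 1–5 × 10³ CFU/mL. Plates are incubated at 35 °C in a moist, dark chamber and read visually at 48 h. MIC100 is the lowest concentration giving total growth inhibition versus drug-free control.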

[3] = test system: Cryptococcus neoformans; experiment: Antimicrobial activity against Cryptococcus neoformans IM 972751 isolate at 6.25 ug/ml after 48 hrs; in short: as §1
[4] = test system: Candida albicans; experiment: Antimicrobial activity against Candida albicans ATCC 10231 at 50 ug/ml after 24 hrs; settings: ATCC 10231, 24 h
In short: (§3)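 Growth-inhibition microplate test. Strains are grown on Sabouraud-chloramphenicol agar for 48 h at 30 °C, and inoculum is added to RPMI-1640 containing compound at a final 100–6.25, with DMSO ≤2%. Each strain has a growth control (same DMSO, no compound) and a sterility control.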

[5] = test system: Cryptococcus neoformans; experiment: Antimicrobial activity against Cryptococcus neoformans IM 961951 isolate at 12.5 ug/ml after 48 hrs
In short: (§4)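 Percent growth inhibition in 96-well microplates. Compound stocks in DMSO (≤2%) were diluted in RPMI-1640 to final 100–6.25 µg/mL, and 100 µL inoculum was added (final 200 µL). Controls were a growth well (inoculum with matching DMSO, no compound) and a sterility well (no inoculum). Inhibition was calculated against growth and sterility wells.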

[6] = test system: Cryptococcus neoformans; experiment: Antimicrobial activity against Cryptococcus neoformans IM 00319 isolate at 25 ug/ml after 48 hrs; in short: as §4
[7] = test system: Candida albicans; experiment: Antifungal activity against Candida albicans ATCC 10231 after 48 hrs by broth microdilution technique; settings: ATCC 10231, 48 h; in short: as §2
[8] = test system: Cryptococcus neoformans; experiment: Antimicrobial activity against Cryptococcus neoformans IM 042074 isolate at 25 ug/ml after 48 hrs; in short: as §4
[9] = test system: Cryptococcus neoformans; experiment: Antimicrobial activity against Cryptococcus neoformans IM 031631 isolate at 25 ug/ml after 48 hrs; in short: as §4
[10] = test system: Cryptococcus neoformans; experiment: Antimicrobial activity against Cryptococcus neoformans IM 031631 isolate at 100 ug/ml after 48 hrs; in short: as §4
[11] = test system: Candida albicans; experiment: Antimicrobial activity against Candida albicans ATCC 10231 at 12.5 ug/ml after 24 hrs; settings: ATCC 10231, 24 h; in short: as §3
[12] = test system: Aspergillus niger; experiment: Antifungal activity against Aspergillus niger ATCC 9029 after 48 hrs by broth microdilution technique; settings: ATCC 9029, 48 h; in short: as §2
[13] = test system: Cryptococcus neoformans; experiment: Antimicrobial activity against Cryptococcus neoformans IM 972751 isolate at 50 ug/ml after 48 hrs; in short: as §1
[14] = test system: Cryptococcus neoformans; experiment: Antimicrobial activity against Cryptococcus neoformans IM 031631 isolate at 6.25 ug/ml after 48 hrs; in short: as §4
[15] = test system: Aspergillus fumigatus; experiment: Antifungal activity against Aspergillus fumigatus ATTC 26934 after 48 hrs by broth microdilution technique; in short: as §2
[16] = test system: Candida albicans; experiment: Antimicrobial activity against Candida albicans ATCC 10231 at 6.25 ug/ml after 24 hrs; settings: ATCC 10231, 24 h; in short: as §3
[17] = test system: Cryptococcus neoformans; experiment: Antimicrobial activity against Cryptococcus neoformans IM 031706 isolate at 25 ug/ml after 48 hrs; in short: as §4
[18] = test system: Cryptococcus neoformans; experiment: Antimicrobial activity against Cryptococcus neoformans IM 961951 isolate at 50 ug/ml after 48 hrs; in short: as §1
[19] = test system: Cryptococcus neoformans; experiment: Antimicrobial activity against Cryptococcus neoformans IM 031706 isolate at 6.25 ug/ml after 48 hrs; in short: as §4
[20] = test system: Cryptococcus neoformans; experiment: Antimicrobial activity against Cryptococcus neoformans IM 972751 isolate at 100 ug/ml after 48 hrs; in short: as §1
[21] = test system: Trichophyton rubrum; experiment: Antifungal activity against Trichophyton rubrum C110 after 48 hrs by broth microdilution technique; settings: read-out: MIC; in short: as §2
[22] = test system: Cryptococcus neoformans; experiment: Antimicrobial activity against Cryptococcus neoformans IM 052470 isolate at 12.5 ug/ml after 48 hrs; in short: as §4
[23] = test system: Cryptococcus neoformans; experiment: Antimicrobial activity against Cryptococcus neoformans ATCC 32264 at 12.5 ug/ml after 48 hrs; settings: ATCC 32264, 48 h; in short: as §4
[24] = test system: Cryptococcus neoformans; experiment: Antimicrobial activity against Cryptococcus neoformans IM 983040 isolate at 25 ug/ml after 48 hrs; in short: as §1
[25] = test system: Cryptococcus neoformans; experiment: Antimicrobial activity against Cryptococcus neoformans ATCC 32264 at 100 ug/ml after 48 hrs; settings: ATCC 32264, 48 h; in short: as §4
[26] = test system: Cryptococcus neoformans; experiment: Antimicrobial activity against Cryptococcus neoformans IM 00319 isolate at 100 ug/ml after 48 hrs; in short: as §4
[27] = test system: Cryptococcus neoformans; experiment: Antimicrobial activity against Cryptococcus neoformans IM 961951 isolate at 6.25 ug/ml after 48 hrs; in short: as §1
[28] = test system: Cryptococcus neoformans; experiment: Antimicrobial activity against Cryptococcus neoformans IM 00319 isolate at 12.5 ug/ml after 48 hrs; in short: as §4
[29] = test system: Cryptococcus neoformans; experiment: Antimicrobial activity against Cryptococcus neoformans IM 042074 isolate at 12.5 ug/ml after 48 hrs; in short: as §4
[30] = test system: Cryptococcus neoformans; experiment: Antimicrobial activity against Cryptococcus neoformans IM 972751 isolate at 12.5 ug/ml after 48 hrs; in short: as §1
[31] = test system: Candida albicans; experiment: Antimicrobial activity against Candida albicans ATCC 10231 at 25 ug/ml after 24 hrs; settings: ATCC 10231, 24 h; in short: as §3
[32] = test system: Cryptococcus neoformans; experiment: Antimicrobial activity against Cryptococcus neoformans IM 983036 isolate at 100 ug/ml after 48 hrs; in short: as §1
[33] = test system: Cryptococcus neoformans; experiment: Antimicrobial activity against Cryptococcus neoformans IM 983036 isolate at 12.5 ug/ml after 48 hrs; in short: as §1
[34] = test system: Cryptococcus neoformans; experiment: Antimicrobial activity against Cryptococcus neoformans IM 961951 isolate at 25 ug/ml after 48 hrs; in short: as §1
[35] = test system: Cryptococcus neoformans; experiment: Antimicrobial activity against Cryptococcus neoformans IM 972724 isolate at 50 ug/ml after 48 hrs; in short: as §1
[36] = test system: Cryptococcus neoformans; experiment: Antimicrobial activity against Cryptococcus neoformans ATCC 32264 at 6.25 ug/ml after 48 hrs; settings: ATCC 32264, 48 h; in short: as §4
[37] = test system: Saccharomyces cerevisiae; experiment: Antifungal activity against Saccharomyces cerevisiae ATCC 9763 after 48 hrs by broth microdilution technique; settings: ATCC 9763, 48 h; in short: as §2
[38] = test system: Cryptococcus neoformans; experiment: Antimicrobial activity against Cryptococcus neoformans ATCC 32264 at 50 ug/ml after 48 hrs; settings: ATCC 32264, 48 h; in short: as §4
[39] = test system: Cryptococcus neoformans; experiment: Antimicrobial activity against Cryptococcus neoformans IM 031631 isolate at 50 ug/ml after 48 hrs; in short: as §4
[40] = test system: Cryptococcus neoformans; experiment: Antimicrobial activity against Cryptococcus neoformans IM 00319 isolate at 6.25 ug/ml after 48 hrs; in short: as §4
[41] = test system: Cryptococcus neoformans; experiment: Antimicrobial activity against Cryptococcus neoformans IM 972724 isolate at 25 ug/ml after 48 hrs; in short: as §1
[42] = test system: Cryptococcus neoformans; experiment: Antimicrobial activity against Cryptococcus neoformans IM 052470 isolate at 50 ug/ml after 48 hrs; in short: as §4
[43] = test system: Aspergillus flavus; experiment: Antifungal activity against Aspergillus flavus ATCC 9170 after 48 hrs by broth microdilution technique; settings: ATCC 9170, 48 h; in short: as §2

## c1ccc2nc(-c3ccncc3)ccc2c1
[1]
  inhibition at 12.5 µg/mL: 0%
[2]
  MIC: 50 µg/mL (≈ 242 µM)
[3]
  inhibition at 6.25 µg/mL: 0%
[4]
  inhibition at 50 µg/mL: 73%
[5]
  inhibition at 12.5 µg/mL: 34%
[6]
  inhibition at 25 µg/mL: 52%
[7]
  MIC: 100 µg/mL (≈ 485 µM)
[8]
  inhibition at 25 µg/mL: 87%
[9]
  inhibition at 25 µg/mL: 57%
[10]
  inhibition at 100 µg/mL: 100%
[11]
  inhibition at 12.5 µg/mL: 41%
[12]
  MIC: 50 µg/mL (≈ 242 µM)
[13]
  inhibition at 50 µg/mL: 20%
[14]
  inhibition at 6.25 µg/mL: 12%
[15]
  MIC: 50 µg/mL (≈ 242 µM)
[16]
  inhibition at 6.25 µg/mL: 19%
[17]
  inhibition at 25 µg/mL: 57%
[18]
  inhibition at 50 µg/mL: 89%
[19]
  inhibition at 6.25 µg/mL: 21%
[20]
  inhibition at 100 µg/mL: 98%
[21]
  MIC: 50 µg/mL (≈ 242 µM)
[22]
  inhibition at 12.5 µg/mL: 24%
[23]
  inhibition at 12.5 µg/mL: 90%
[24]
  inhibition at 25 µg/mL: 12%
[25]
  inhibition at 100 µg/mL: 100%
[26]
  inhibition at 100 µg/mL: 92%
[27]
  inhibition at 6.25 µg/mL: 4%
[28]
  inhibition at 12.5 µg/mL: 32%
[29]
  inhibition at 12.5 µg/mL: 76%
[30]
  inhibition at 12.5 µg/mL: 0%
[31]
  inhibition at 25 µg/mL: 63%
[32]
  inhibition at 100 µg/mL: 79%
[33]
  inhibition at 12.5 µg/mL: 20%
[34]
  inhibition at 25 µg/mL: 78%
[35]
  inhibition at 50 µg/mL: 23%
[36]
  inhibition at 6.25 µg/mL: 83%
[37]
  MIC: 50 µg/mL (≈ 242 µM)
[38]
  inhibition at 50 µg/mL: 100%
[39]
  inhibition at 50 µg/mL: 75%
[40]
  inhibition at 6.25 µg/mL: 12%
[41]
  inhibition at 25 µg/mL: 8%
[42]
  inhibition at 50 µg/mL: 75%
[43]
  MIC: 50 µg/mL (≈ 242 µM)
